Sampled rows, rich in hits. Any-hit rate of the full collection: about 2.1%.
MC4R antagonist: antagonists of human melanocortin 4 receptor (MC4R); AID 540295; MC4R-expressing cells, MTII-stimulated cAMP, LANCE TR-FRET; hit rate 0.48% among 360,000; inhibition, % at 6.5 µM; P32245;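 active means inhibition above its plate's cutoff, the mean of tested wells on that plate plus 3 SD, cut at about 29% in these data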;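 further: 0% = Melanotan II alone and 100% = Melanotan II plus saturating MCL0020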
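System – human MC4R-expressing U2OS cells · Also added – Melanotan II · Dosing – one concentration, 6.5 µM nominal · Timing – 30-min compound, 1-h challenge, 1-h detection, room temperature · Measured by – Eu-cAMP/anti-cAMP TR-FRET, emission 671 nm · Replicates – singlicate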
MC4R ag barr: human MC4R agonism via beta-arrestin | hit rate 0.98% among 360,000 | activation, % at 8.9 µM | U2OS MC4R beta-arrestin complementation, luminescence; percent of melanotan II response, DMSO zero;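 active means activation above a per-plate cutoff, the mean activation of sample wells on that plate plus 3 SD, cut at about 8% in these data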
TLR4-MyD88 BLA: blocks binding of human TLR4 to MyD88; O00206+Q99836; HeLa CL3-4 TLR4/MyD88 BLA complementation, FRET ratio; inhibition, % at 8.4 µM; hit rate 0.18% among 200,000; AID 861; in the data active means inhibition above about 25%;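 further: 0% = vehicle and 100% = reference inhibitor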
NOD2-RIPK2 inh: inhibitors of human NOD2-RIPK2 interaction | hit rate 0.38% among 360,000 | O43353 | CHO BLA complementation NOD2-RIPK2, CCF4 ratio | inhibition, % at 4.98 µM | AID 624267; in the data active means inhibition above about 21%;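 further: 0% = vehicle only and 100% = reference blocker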
MIN6 prolif-1: MIN6 beta-cell proliferation induction | MIN6 cells proliferation, ATPlite luminescence, 48 h; cells starved in 0.2% serum; 100% = growth in 10% serum | proliferation, % at 10 µM | hit rate 0.29% among 330,000 | AID 2380;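 active means compounds whose signal lies at least 3.5 SD above the mean of all wells on their plate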;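 further: 0% = DMSO-treated cells in low-serum medium and 100% = 10% serum control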
TLR9-MyD88 block: inhibitors of human TLR9-MyD88 binding; CHO BLA complementation TLR9-MyD88, CCF4 FRET ratio; hit rate 0.21% among 340,000; inhibition, % at 4.98 µM; Q9NR96+Q99836;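 active means inhibition above the mean over all tested compounds plus 3 SD, cut at about 21% in these data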;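 further: 0% = DMSO only wells and 100% = clavulanate BLA inhibitor control wells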
MIN6 prolif-2: MIN6 beta-cell replication induction, confirmed; MIN6 beta-cell proliferation, ATPlite luminescence, 48 h; cells kept in 0.2% serum; scaled between 0.2% and 10% serum; shares compounds with MIN6 prolif-1; proliferation increase, % at 50 µM; AID 463095; 920 tested, under 10 active;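 active means proliferation increase above 40% at any of the four tested concentrations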
* hit, by the source's call; / = no result given.

SMILES	MC4R antagonist	MC4R ag barr	TLR4-MyD88 BLA	NOD2-RIPK2 inh	MIN6 prolif-1	TLR9-MyD88 block	MIN6 prolif-2
Cn1c(SCc2cccc(C#N)c2)nc2ccccc2c1=O	1	2	/	7	-1	-6	/
COc1cccc(NC(=O)c2cc(-c3ccncc3)nc3c(C)cc(C)cc23)c1	2	2	8	4	-6	8	/
O=C(COC(=O)/C=C/c1ccc([N+](=O)[O-])cc1)NCc1ccccc1	-6	2	12	1	0	-5	/
O=C(COc1ncnc2ccccc12)Nc1ccc(S(=O)(=O)N2CCOCC2)cc1	-2	-3	/	10	2	-4	/
CCOC(=O)c1c(C)nc2sc3c(c2c1-c1ccc(OC)cc1)NC(c1ccccc1)NC3=O (centres undefined)	-31	-1	0	-4	9.2*	2	8
CCn1c(SCC(=O)N/N=C/c2ccc(OC)c(OC)c2)nc2ccccc21	1	0	-2	-1	7.8*	-2	1
COc1cccc(N2CCN(C(=O)C3CCN(S(=O)(=O)c4cccs4)CC3)CC2)c1	0	-3	-6	-9	-1	0	/
CCOC(=O)Cn1cc(C#N)c2cccc(CC)c21	17	2	-6	7	0	1	/
COc1ccccc1N(CC(=O)NC(C)C)S(=O)(=O)c1cccs1	15	-1	8	-8	8.3*	6	1
Cc1ccc(C(=O)Nc2sc3c(c2C#N)CCCCC3)cc1C	6	0	-5	2	-1	-4	/
CO/N=C(/c1nonc1N)N1CCN(c2ccc([N+](=O)[O-])cc2)CC1	2	-1	6	-5	11*	6	2
CN(Cc1ccccc1)C(=O)COC(=O)CN1C(=O)c2ccccc2C1=O	0	-1	/	-5	-2	1	/
CC(C)CC1=NC(C(F)(F)F)(C(F)(F)F)c2c(n(CC(C)C)c(=O)[nH]c2=O)N1	0	1	-21	-6	6.6*	-3	0
CCOc1cc(/C=N/n2cnnc2)ccc1OCC(=O)Nc1ccccc1OC	6	-1	-3	4	8.0*	0	2
Cc1cccc(-n2ncc3c(=O)[nH]c(SCC(=O)N4CC(=O)Nc5ccccc54)nc32)c1	6	0	/	2	11*	-3	0
CCOc1ccccc1N(CC(=O)NCCc1ccc(OC)c(OC)c1)S(=O)(=O)c1ccccc1	2	-1	/	-6	7.1*	1	-1
CCOc1ccc(CCNC(=O)CCCn2c(=O)c3cccn3c3cccnc32)cc1OCC	-1	-2	/	6	17*	6	1
OCCCc1nc2n(n1)C(c1cccs1)C=C(c1ccccc1)N2 (centres undefined)	/	/	24	/	1	/	/
COc1ccccc1C(=O)NCCC(=O)NCC(C)(C)N1CCOCC1	9	0	/	-4	-3	2	/
O=C(CNCc1cccs1)Nc1ccc(N2CCCCCC2)cc1	-1	-2	-6	3	-2	-1	/
O=C(c1ccc(F)cc1Cl)N(Cc1ccco1)C1CCS(=O)(=O)C1 (centres undefined)	4	0	/	0	-2	-7	/
COc1ccc(CCNC(=O)CCN2C(=O)c3cccc4cccc(c34)C2=O)cc1OC	16	3	-1	-6	7.9*	-7	0
COc1ccc(-c2ccc(-c3noc(-c4ccccc4C)n3)c(OC)n2)cc1	3	0	0	-2	-2	0	/
O=C(N/N=C/c1ccc2c(c1)OCO2)c1sc2cc(Cl)ccc2c1Cl	-3	0	1	-7	-5	3	/
Cc1ccc(CNc2ncnc(N)c2[N+](=O)[O-])cc1	-2	-2	-1	-1	7.8*	8	8
SMILES	MC4R antagonist	MC4R ag barr	TLR4-MyD88 BLA	NOD2-RIPK2 inh	MIN6 prolif-1	TLR9-MyD88 block	MIN6 prolif-2
CCOc1cc(-c2nc(-c3cc(OC)c(OC)c(OC)c3)no2)cc(OCC)c1OCC	/	/	-4	/	6.5*	/	3
COc1ccc(C(=O)c2ccc([N+](=O)[O-])cc2)cc1S(=O)(=O)N1CCC(C(=O)O)CC1	3	-3	/	4	-1	-4	/
Cc1cc(NC(=O)c2cnn3c(C(F)F)cc(C4CC4)nc23)no1	3	-2	-13	-9	5.5*	4	5
CC1CCCC(NC(=O)CN2C(=O)NC(c3ccccc3)(c3ccccc3)C2=O)C1C (centres undefined)	14	-1	/	2	-5	7	/
COc1ccc(S(=O)(=O)c2nnn(-c3cccc(Cl)c3)c2N)cc1	7	-2	2	1	-4	8	/
C=CCSc1nc2c(c(=O)[nH]c(=O)n2C)n1C/C=C(/C)Cl	-3	-1	5	3	6.7*	2	2
O=C(O)C1CCCCC1C(=O)NCCCc1ccccc1 (centres undefined)	-4	-2	9	11	9.0*	1	-3
CCCN(CCC)c1cc(Cl)nc(N)n1	-3	-1	4	0	3	4	/
Cc1c(Br)c([N+](=O)[O-])nn1CCCC(=O)Nc1sc2c(c1C#N)CCC2	9	0	1	-1	-3	1	/
Cc1ccc(-c2nnc(-c3cc(C)on3)o2)cc1	8	0	/	-13	-2	2	/
CC1=C(c2ccccc2)C(=S)NC(C)(C)C1	17	0	/	-5	5.6*	-13	-2
CC(C)C(NC(=O)c1ccc(F)cc1)C(=O)Nc1cccnc1 (centres undefined)	16	-2	2	-10	-1	-12	/
Cc1ccc(OCCC(=O)NNC(=O)c2ccccc2F)cc1	5	-1	/	2	0	3	/
O=S(=O)(c1ccc(F)c(F)c1)N1CCN(c2ccccn2)CC1	3	-1	/	-5	5	1	/
CCOc1ccc(OCc2ccc(C(=O)NCc3ccncc3)o2)cc1	6	-3	8	-9	4.9*	-11	-5
N#Cc1ccc(OCC(=O)NCC2COc3ccccc3O2)cc1 (centres undefined)	-2	-1	/	6	11*	-5	-1
CN(CC(=O)Nc1ccc(Cl)cc1)C(=O)C1CCCC1	6	0	/	-1	-4	2	/
CCOc1cc2c(cc1/C=C1/NC(=O)N(CC(=O)OC)C1=O)OCO2	-6	-1	0	3	-3	-5	/

Compound activity: PubChem BioAssay, several laboratories
